Data reported in ChEMBL document CHEMBL1148478, “Benzo[f]azino[2,1-a]phthalazinium cations: novel DNA intercalating chromophores with antiproliferative activity” (2004).
The source made the active and inactive calls. The rule behind the calls is not given here.

Columns and labels:
[1] = test system: SK-BR-3; experiment: In vitro antiproliferative activity against human SK-BR-3 breast cell line; type: functional
How it was run: (§1)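 SRB colorimetric growth assay. Cells seeded at 5×10^3 per well in RPMI and left to attach in drug-free medium for 18 h. Compounds were then added in DMSO/H2O 3:7 and exposed for 72 h. Cells were fixed with cold 50% TCA for 60 min at 4 °C and stained with 0.4% SRB for 10 min. Bound dye was solubilized in Tris and OD read at 490 nm. GI50 was derived from control, test and time-zero OD. Triplicate; values above 10 μM were scored NS.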

[2] = test system: HeLa; experiment: In vitro antiproliferative activity against human HeLa cervix cell line; type: functional; how it was run: as §1
[3] = test system: A549; experiment: In vitro antiproliferative activity against human A-549 NSCL cell line; type: functional; how it was run: as §1
[4] = test system: SK-MEL-28; experiment: In vitro antiproliferative activity against human MEL-28 melanoma cell line; type: functional; how it was run: as §1
[5] = test system: IGROV-1; experiment: In vitro antiproliferative activity against human IGROV ovarian cell line; type: functional; how it was run: as §1
[6] = test system: IGROV-1; experiment: In vitro antiproliferative activity against human IGROV-ET ovarian cell line; type: functional; how it was run: as §1
[7] = test system: PANC-1; experiment: In vitro antiproliferative activity against human PANC-1 pancreas cell line; type: functional; how it was run: as §1
[8] = test system: HT-29; experiment: In vitro antiproliferative activity against human HT-29 colon cell line; type: functional; how it was run: as §1
[9] = test system: LoVo; experiment: In vitro antiproliferative activity against human LOVO-DOX colon cell line; NS = Not significant; type: functional, cell-based; how it was run: as §1
[10] = test system: K562; experiment: In vitro antiproliferative activity against human K-562 cell line; type: functional; how it was run: as §1
[11] = test system: LNCaP; experiment: In vitro antiproliferative activity against human LN-caP prostate cell line; type: functional; how it was run: as §1
[12] = test system: DU-145; experiment: In vitro antiproliferative activity against human DU-145 prostate cell line; type: functional; how it was run: as §1
[13] = test system: HeLa; experiment: In vitro antiproliferative activity against human HeLa-APL cervix cell line; type: functional; how it was run: as §1
[14] = test system: LoVo; experiment: In vitro antiproliferative activity against human LOVO colon cell line; type: functional; how it was run: as §1
[15] = test system: HT-29; experiment: In vitro antiproliferative activity against human HT-29 colon cell line; NS = Not significant; type: functional, cell-based; how it was run: as §1
[16] = test system: LoVo; experiment: In vitro antiproliferative activity against human LOVO colon cell line; NS = Not significant; type: functional, cell-based; how it was run: as §1
[17] = test system: DU-145; experiment: In vitro antiproliferative activity against human DU-145 prostate cell line; NS = Not significant; type: functional, cell-based; how it was run: as §1
[18] = test system: HeLa; experiment: In vitro antiproliferative activity against human HeLa cervix cell line; NS = Not significant; type: functional, cell-based; how it was run: as §1
[19] = test system: A549; experiment: In vitro antiproliferative activity against human A-549 NSCL cell line; NS = Not significant; type: functional, cell-based; how it was run: as §1
[20] = test system: K562; experiment: In vitro antiproliferative activity against human K-562 cell line; NS = Not significant; type: functional, cell-based; how it was run: as §1
[21] = test system: PANC-1; experiment: In vitro antiproliferative activity against human PANC-1 pancreas cell line; NS = Not significant; type: functional, cell-based; how it was run: as §1
[22] = test system: IGROV-1; experiment: In vitro antiproliferative activity against human IGROV-ET ovarian cell line; NS = Not significant; type: functional, cell-based; how it was run: as §1
[23] = test system: HeLa; experiment: In vitro antiproliferative activity against human HeLa-APL cervix cell line; NS = Not significant; type: functional, cell-based; how it was run: as §1
[24] = test system: LoVo; experiment: In vitro antiproliferative activity against human LOVO-DOX colon cell line; type: functional; how it was run: as §1
[25] = test system: SK-MEL-28; experiment: In vitro antiproliferative activity against human MEL-28 melanoma cell line; NS = Not significant; type: functional, cell-based; how it was run: as §1

Structure (SMILES) | GI50 [1] | GI50 [2] | GI50 [3] | GI50 [4] | GI50 [5] | GI50 [6] | GI50 [7] | GI50 [8] | GI50 [9] | GI50 [10] | GI50 [11] | GI50 [12] | GI50 [13] | GI50 [14] | GI50 [22] | GI50 [23] | GI50 [24] | also measured
CCOc1ccc(-c2n[n+]3c4ccc(C)cc4ccc3c3ccc4ccccc4c23)cc1 | 500 nM | 300 nM | 500 nM | 400 nM | 400 nM | 1700 nM | 400 nM | 200 nM | inactive | 100 nM | 70 nM | 500 nM | 600 nM | 300 nM | – | – | – | –
Cc1cc[n+]2nc(-c3ccccc3)c3c4ccccc4ccc3c2c1 | 4600 nM | – | – | 8400 nM | 6500 nM | – | – | – | inactive | – | 4000 nM | – | – | – | inactive | inactive | – | GI50 [15]: inactive; GI50 [16]: inactive; GI50 [17]: inactive; GI50 [18]: inactive; GI50 [19]: inactive; GI50 [20]: inactive; GI50 [21]: inactive
c1ccc(-c2n[n+]3c4ccccc4ccc3c3ccc4ccccc4c23)cc1 | 500 nM | 700 nM | 800 nM | 1000 nM | 500 nM | 2000 nM | 1300 nM | 400 nM | – | 400 nM | 300 nM | 1000 nM | 100 nM | 600 nM | – | – | 3500 nM | –
CCOc1ccc(-c2n[n+]3c(C)cccc3c3ccc4ccccc4c23)cc1 | 500 nM | 1300 nM | 800 nM | 1200 nM | 2400 nM | 4500 nM | 1000 nM | 600 nM | – | 600 nM | 400 nM | 1800 nM | 1400 nM | 1000 nM | – | – | 7000 nM | –
Cc1cccc2c3ccc4ccccc4c3c(-c3ccccc3)n[n+]12 | 500 nM | 3800 nM | 4200 nM | 2500 nM | 1700 nM | 2900 nM | 3400 nM | 1200 nM | – | 1500 nM | 400 nM | 3100 nM | 4100 nM | 3000 nM | – | – | 5400 nM | –
CCOc1ccc(-c2n[n+]3ccccc3c3ccc4ccccc4c23)cc1 | 1200 nM | 3100 nM | 3000 nM | 2600 nM | 3800 nM | 8600 nM | 2100 nM | 1100 nM | – | 1200 nM | 500 nM | 4800 nM | 5000 nM | 2900 nM | – | – | 8000 nM | –
Cc1ccc2c(ccc3c4ccc5ccccc5c4c(-c4ccccc4)n[n+]23)c1 | 500 nM | 500 nM | 600 nM | 500 nM | 500 nM | 1800 nM | 700 nM | 400 nM | – | 200 nM | 200 nM | 500 nM | – | 400 nM | – | inactive | 3600 nM | –
COc1cccc2c1C(=O)c1c(O)c3c(c(O)c1C2=O)C[C@@](O)(C(=O)CO)C[C@@H]3O[C@H]1C[C@H](N)[C@H](O)[C@H](C)O1 [DOXORUBICIN] | 1100 nM | 10 nM | 70 nM | 3100 nM | 4400 nM | 2400 nM | 3500 nM | 3100 nM | – | 30 nM | 20 nM | 20 nM | 10 nM | 10 nM | – | – | 2400 nM | –
CCOc1ccc(-c2n[n+]3c4ccccc4ccc3c3ccc4ccccc4c23)cc1 | 3900 nM | 4600 nM | 6000 nM | 5300 nM | 2600 nM | – | 4900 nM | 5400 nM | inactive | 6700 nM | 2600 nM | 5800 nM | 7400 nM | 6300 nM | inactive | – | – | –
c1ccc(-c2n[n+]3ccccc3c3ccc4ccccc4c23)cc1 | 9700 nM | – | – | – | 100 nM | – | – | – | inactive | 7600 nM | 5200 nM | – | – | – | inactive | inactive | – | GI50 [15]: inactive; GI50 [16]: inactive; GI50 [17]: inactive; GI50 [18]: inactive; GI50 [19]: inactive; GI50 [21]: inactive; GI50 [25]: inactive
